Assay [1] relates to KB. Put plainly: Cytotoxicity against human KB cells after 72 hrs by SRB assay. Format: functional. The conditions noted are these: read-out: ED50 (the source's name). The essentials:
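KB-3 cells grown in DMEM with 10% FBS at 37 °C and 5% CO₂ to 60–70% confluence, then used 1 day after a medium change. Samples were dissolved in DMSO and serially diluted in 10% aqueous DMSO. 5×10⁴ cells were exposed for 72 h at 37 °C, then TCA-fixed, stained with 0.4% SRB and read at 515 nm. Zero-day control was subtracted and values expressed relative to solvent control; ED50 by nonlinear regression.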
On the technique in general: In SRB staining, fixed cells bind dye roughly in proportion to their protein.

Assay [2] has as its system Plasmodium falciparum. The experiment in a line: Antiplasmodial activity against chloroquine-sensitive Plasmodium falciparum D6 infected human erythrocytes as [3H]hypoxanthine uptake after 24 hrs. Format: functional, organism-based. The procedure, abridged:
(§1)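 P. falciparum (D6, W2) cultured in type A+ human erythrocytes, RPMI-1640 with NaHCO3, HEPES and 10% heat-inactivated human plasma, 37 °C under 5% O2/5% CO2/90% N2. Infected red cells at 0.5-1.0% parasitemia, 1.0% hematocrit exposed to compound, duplicate seven-point series, 24 h; then 0.5 μCi [3H]hypoxanthine per well for 18 h more. Filter harvest, scintillation counting; IC50 by nonlinear regression versus zero-drug controls.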

Assay [3] can be described thus: Selectivity index, ratio of ED50 for human KB cells to IC50 for […] Plasmodium falciparum D6. Format: functional.
Assay [4] concerns Plasmodium falciparum. The experiment in a line: Antiplasmodial activity against chloroquine-resistant Plasmodium falciparum W2 infected human erythrocytes as [3H]hypoxanthine uptake after 24 hrs. Format: functional, organism-based. The essentials: as §1
Assay [5] is described as follows: Selectivity index, ratio of ED50 for human KB cells to IC50 for chloroquine-resistant Plasmodium falciparum W2. The assay is classed as functional.

As to `COc1cc2c3c4c1Oc1cc5c(cc1O4)[C@H](Cc1ccc(O)c(c1)Oc1ccc(cc1)C[C@@H]3NCC2)N(C)CC5`, the EC50 in assay [1] was 3800 nM. Also, the IC50 in assay [2] was found to be 48 nM; in assay [4], 281 nM. Besides, the “Selectivity Index” value in assay [3] came out at 79; in assay [5], 14.
The corresponding values for `CN1CCc2cc3c4cc2[C@@H]1Cc1ccc(O)c(c1)Oc1ccc(cc1)C[C@H]1c2c(cc(O)c(c2O4)O3)CCN1C` are 4900 nM, 90 nM, 259 nM, 55 and 19.
For `COc1ccc2cc1Oc1ccc(cc1)C[C@H]1c3cc(c(OC)cc3CCN1C)Oc1c(O)c(OC)cc3c1[C@@H](C2)NCC3`, the EC50 in assay [1] was found to be 10400 nM. The IC50 in assay [2] is 115 nM; in assay [4], 210 nM. Besides, the “Selectivity Index” value in assay [3] worked out at 92; in assay [5], 50.
The corresponding values for `COc1ccc2cc1Oc1ccc(cc1)C[C@H]1c3cc(c(OC)cc3CCN1C)Oc1c(OC)c(OC)cc3c1[C@@H](C2)N(C)CC3` are 10600 nM, 260 nM, 88 nM, 40 and 120.
In turn, `COc1ccc2cc1Oc1ccc(cc1)C[C@H]1c3cc(c(OC)cc3CCN1C)Oc1c(OC)c(OC)cc3c1[C@@H](C2)NCC3` yielded an IC50 in assay [2] of 106 nM. Further, the “Selectivity Index” value in assay [3] is recorded as 95.
On to `COc1cc2c(cc1O)[C@H](Cc1ccc(Oc3cc(C[C@@H]4c5cc(OC)c(OC)cc5CCN4C)ccc3OC)cc1)N(C)CC2`, for which the EC50 in assay [1] is more than 32100 nM. Further, the results for the IC50 in assay [2] and in assay [4] were 213 nM and 227 nM, respectively. For the same compound, the “Selectivity Index” value in assay [3] is given as more than 150; in assay [5] it was more than 140.
With `COc1ccc2cc1Oc1ccc(cc1)C[C@H]1c3c(cc(OC)c4c3Oc3cc5c(cc3O4)CCN=C5C2)CCN1C`, the EC50 in assay [1] stood at 5000 nM. The IC50 in assay [2] was determined as 554 nM; in assay [4], 464 nM. In addition, the “Selectivity Index” value in assay [3] and in assay [5] was 11 each time.
In the case of `COc1ccc2cc1Oc1ccc(cc1)C[C@H]1c3c(cc(O)c(OC)c3Oc3cc4c(cc3OC)CCN(C)[C@@H]4C2)CCN1C`, the EC50 in assay [1] amounted to 10500 nM. Moreover, the IC50 in assay [2] amounted to 214 nM; in assay [4], 510 nM. For the same compound, the “Selectivity Index” value came out at 49 in assay [3] and 21 in assay [5].
In the same order, the values of `COc1cc2c3cc1Oc1c(O)c(OC)cc4c1[C@H](Cc1ccc(O)c(c1)Oc1ccc(cc1)C[C@H]3N(C)CC2)N(C)CC4` are 17500 nM, 134 nM, 609 nM, 130 and 29.
Regarding `COc1cc2c3cc1Oc1c(O)c(OC)cc4c1[C@H](Cc1ccc(O)c(c1)Oc1ccc(cc1)C[C@@H]3N(C)CC2)N(C)CC4`, in assay [1], the EC50 stood at 3700 nM. Also, the figures for the IC50 in assay [2] and in assay [4] were 232 nM and 623 nM, respectively. Also, the “Selectivity Index” value in assay [3] is given as 16; in assay [5], 6.
With `COc1ccc2cc1Oc1ccc(cc1)C[C@H]1c3cc(c(OC)cc3CCN1C)Oc1c(O)c(OC)cc3c1[C@@H](C2)N(C)CC3`, in assay [1], the EC50 was 10700 nM. Besides, the IC50 was found to be 199 nM in assay [2] and 378 nM in assay [4]. Moreover, the results for the “Selectivity Index” value in assay [3] and in assay [5] were 54 and 28, respectively.
In the same order, the values of `COc1ccc2cc1Oc1ccc(cc1)C[C@@H]1c3c(cc(OC)c(O)c3Oc3cc4c(cc3OC)CCN[C@@H]4C2)CCN1C` are 9800 nM, 106 nM, 375 nM, 92 and 26.
In the same order, the values of `COc1ccc2cc1Oc1ccc(cc1)C[C@@H]1c3c(cc(OC)c(O)c3Oc3cc4c(cc3OC)CCN(C)[C@@H]4C2)CCN1C` are 4110 nM, 64 nM, 192 nM, 64 and 21.
In the same order, the values of `COc1ccc(C[C@H]2c3cc(Oc4cc(OC)c(OC)cc4C[C@H]4c5cc(O)c(OC)cc5CCN4C)c(OC)cc3CCN2C)cc1O` are more than 29900 nM, 61 nM, 164 nM, more than 490 and more than 180.
On to `COc1cc2c3cc1Oc1c(O)c(OC)cc4c1[C@@H](Cc1ccc(cc1)Oc1cc(ccc1O)C[C@H]3N(C)CC2)N(C)CC4`, for which, in assay [1], the EC50 amounted to 8600 nM. In addition, the results for the half-inhibitory concentration (IC50) in assay [2] and in assay [4] were 29 nM and 105 nM, respectively. Also, the entries for the “Selectivity Index” value in assay [3] and in assay [5] were 300 and 82, respectively.
In the case of `COc1ccc2cc1Oc1ccc(cc1)C[C@H]1c3c(cc(O)c4c3Oc3cc5c(cc3O4)CCN(C)[C@H]5C2)CCN1C`, the EC50 in assay [1] was 6000 nM. In addition, the half-inhibitory concentration (IC50) in assay [2] is 30 nM. Further, the “Selectivity Index” value came out at 200 in assay [3] and 54 in assay [5].
Take `COc1ccc2cc1Oc1ccc(cc1)C[C@H]1c3c(cc4c(c3Oc3cc5c(cc3OC)CCN[C@@H]5C2)OCO4)CCN1C`: in assay [1], the EC50 was found to be 6600 nM. The results for the half-inhibitory concentration (IC50) in assay [2] and in assay [4] were 79 nM and 219 nM, respectively. The “Selectivity Index” value in assay [3] amounted to 84; in assay [5] it was 30.
In the same order, the values of `COc1ccc2cc1Oc1ccc(cc1)C[C@H]1c3c(cc(OC)c(OC)c3Oc3cc4c(cc3OC)CCN[C@@H]4C2)CCN1C` are 9900 nM, 75 nM, 154 nM, 130 and 64.
The corresponding values for `COc1ccc2cc1Oc1ccc(cc1)C[C@H]1c3c(cc(OC)c(O)c3Oc3cc4c(cc3OC)CCN(C)[C@H]4C2)CCN1C` are 3620 nM, 48 nM, 67 nM, 76 and 54.
In the same order, the values of `COc1ccc2cc1Oc1ccc(cc1)C[C@@H]1NCCc3cc(OC)c(cc31)Oc1c(O)c(OC)cc3c1[C@@H](C2)N(C)CC3` are 2700 nM, 118 nM, 218 nM, 23 and 12.
Turning to `COc1cc2c3cc1Oc1c(O)c(OC)cc4c1[C@H](Cc1ccc(cc1)Oc1cc(ccc1O)C[C@H]3N(C)CC2)N(C)CC4`, the EC50 in assay [1] stood at 14800 nM. Besides, the IC50 in assay [2] came to 446 nM; in assay [4] it was 1400 nM. The “Selectivity Index” value in assay [3] is on record as 33; in assay [5], 11.
In the case of `COc1ccc2cc1Oc1cc3c(cc1OC)CCN(C(C)=O)[C@H]3Cc1ccc(cc1)Oc1c3c(cc4c1[C@@H](C2)N(C)CC4)OCO3`, in assay [1], the EC50 was 13600 nM. Moreover, the IC50 in assay [2] came to 1910 nM; in assay [4], 1050 nM. Moreover, in assay [5], the “Selectivity Index” value is listed as 13.
As to `COc1ccc2cc1Oc1ccc(cc1)C[C@@H]1c3cc(c(OC)cc3CCN1C)Oc1c(O)c(OC)cc3c1[C@@H](C2)N(C)CC3`, the EC50 in assay [1] turned out to be 16100 nM. The IC50 in assay [2] was 86 nM; in assay [4], 263 nM. Moreover, the “Selectivity Index” value is on record as 186 in assay [3] and 61 in assay [5].
The corresponding values for `COc1cc2c3cc1Oc1c(OC)c(OC)cc4c1[C@H](Cc1ccc(cc1)Oc1cc(ccc1O)C[C@@H]3N(C)CC2)N(C)CC4` are 15000 nM, 42 nM, 67 nM, 350 and 220.
The corresponding values for `COc1cc2c3cc1Oc1c(OC)c(OC)cc4c1[C@@H](Cc1ccc(O)c(c1)Oc1ccc(cc1)C[C@@H]3N(C)CC2)NCC4` are 7100 nM, 47 nM, 193 nM, 149 and 36.
In the same order, the values of `COc1ccc2cc1Oc1ccc(cc1)C[C@H]1c3cc(c(OC)cc3CC[N+]1(C)[O-])Oc1c(OC)c(OC)cc3c1[C@H](C2)N(C)CC3` (some centres undefined) are more than 31300 nM, 1980 nM, 948 nM, more than 16 and more than 34.
In the case of `CCN(CC)CCCC(C)Nc1ccnc2cc(Cl)ccc12` (centres undefined) [CHLOROQUINE], the EC50 in assay [1] was found to be 33700 nM.
On to `COc1cc2c3c4c1Oc1cc5c(cc1O4)[C@H](Cc1ccc(O)c(c1)Oc1ccc(cc1)C[C@@H]3N(C)CC2)N(C)CC5` [COCSULINE], for which the EC50 in assay [1] was determined as 10000 nM. Moreover, the values for the IC50 in assay [2] and in assay [4] were 87 nM and 502 nM, respectively. In assay [3], the “Selectivity Index” value turned out to be 110.
For the compound `OC(c1cc(C(F)(F)F)nc2c(C(F)(F)F)cccc12)C1CCCCN1` (centres undefined) [MEFLOQUINE], the EC50 in assay [1] worked out at 8430 nM. Also, the “Selectivity Index” value is 465 in assay [3] and 1080 in assay [5]. The compound further came in with a concentration for half-maximal inhibition (IC50) in assay [4] of 7.78 nM.

Broadly, the IC50 is the concentration at which inhibition is half-maximal. A higher IC50 goes with weaker potency.

For the origin of these results see ChEMBL document CHEMBL1157985, “Antiplasmodial and cytotoxic activity of natural bisbenzylisoquinoline alkaloids” (J Nat Prod, 1999).
